Results published in ChEMBL document CHEMBL1135602 (J Med Chem, 2002).

Tests used:
BC = experiment: Cytotoxicity against human breast cancer cells.; type: functional, cell-based
Plasmodium falciparum [1] = experiment: In vitro antiplasmodial activity (IC50) against Plasmodium falciparum wtTM4/8.2; type: functional, organism-based
Vero = experiment: Cytotoxicity by the selective inhibition against African green monkey kidney […] (vero cells).; type: functional, cell-based; details: Chlorocebus sabaeus
KB = experiment: Cytotoxicity against human epidermoid carcinoma KB cell.; type: functional, cell-based
[2] = target: Bifunctional dihydrofolate reductase-thymidylate synthase (Plasmodium falciparum K1) (UniProt P13922); experiment: Inhibition of mutant S108N dihydrofolate reductase (DHFR) relative to Pyr
Plasmodium falciparum [3] = experiment: IC50 ratio against Plasmodium falciparum K1CB1/TM4; type: functional
[4] = test system: Bifunctional dihydrofolate reductase-thymidylate synthase (Plasmodium falciparum K1), P13922 [UNDEFINED MUTATION]; experiment: Ratio of Inhibition of the S108N mutant of dihydrofolate reductase (DHFR) to inhibition of wild type dihydrofolate reductase.
[5] = test system: Bifunctional dihydrofolate reductase-thymidylate synthase (Plasmodium falciparum K1), P13922 [UNDEFINED MUTATION]; experiment: Ratio of Inhibition of the C59R+S108N mutant of dihydrofolate reductase (DHFR) to inhibition of wild type dihydrofolate reductase.
[6] = target: Bifunctional dihydrofolate reductase-thymidylate synthase (Plasmodium falciparum K1, UniProt P13922, S108N); experiment: Inhibition of the S108N mutant of dihydrofolate reductase (DHFR)
Summary of the method: (§1)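 Assay at 25 °C: 50 mM TES pH 7.0, 75 mM β-mercaptoethanol, 1 mg/mL BSA, 100 µM H2folate and 100 µM NADPH. NADPH oxidation followed at 340 nm. Ki derived from IC50 as Ki(1+[S]/Km), assuming competitive inhibition.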

[7] = target: Bifunctional dihydrofolate reductase-thymidylate synthase (Plasmodium falciparum K1, UniProt P13922); experiment: Inhibition of the C59R+S108N mutant of dihydrofolate reductase (DHFR); summary of the method: as §1
[8] = target: Bifunctional dihydrofolate reductase-thymidylate synthase (Plasmodium falciparum K1) (UniProt P13922); experiment: Inhibition of mutant C59R+S108N dihydrofolate reductase (DHFR) relative to Pyr
[9] = target: Bifunctional dihydrofolate reductase-thymidylate synthase (Plasmodium falciparum K1) (UniProt P13922); experiment: Inhibition of Plasmodium falciparum wild-type dihydrofolate reductase (DHFR) relative to Pyrimethamine.
Plasmodium falciparum [10] = experiment: Relative antiplasmodial activity (IC50) compared to Pyr against Plasmodium falciparum K1CB1 DHFR double-mutant (C59R/S108N); type: functional
[11] = target: Bifunctional dihydrofolate reductase-thymidylate synthase (Plasmodium falciparum K1) (UniProt P13922); experiment: Inhibition of the S108N mutant of dihydrofolate reductase (DHFR) relative to Pyr.
Summary of the method: (§2)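 Assayed at 25 °C in 50 mM TES pH 7.0, 75 mM β-mercaptoethanol, 1 mg/mL BSA, with 100 µM H2folate and 100 µM NADPH. A340 was followed. Ki was derived from IC50 = Ki(1+[S]/Km), assuming competitive inhibition.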

Plasmodium falciparum [12] = experiment: In vitro relative antiplasmodial activity (IC50) compared to Pyr against Plasmodium falciparum TM4/8.2 wild-type; type: functional
[13] = target: Bifunctional dihydrofolate reductase-thymidylate synthase (Plasmodium falciparum K1) (UniProt P13922); experiment: Inhibition of the wild-type dihydrofolate reductase (DHFR) relative to Pyr.; summary of the method: as §2
[14] = target: Bifunctional dihydrofolate reductase-thymidylate synthase (Plasmodium falciparum K1) (UniProt P13922); experiment: Inhibition of the C59R+S108N mutant of dihydrofolate reductase (DHFR) relative to Pyr.; summary of the method: as §2
Plasmodium falciparum [15] = experiment: Safety ratio as cytotoxicity in vero cells relative to IC50 TM4; type: functional
[16] = Safety ratio is cytotoxicity to vero cells/IC50 K1.; type: toxicity, cell-based; details: monkey, read-out: Safety ratio
Summary of the method: (§3)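 Ratio of the cytotoxicity IC50 (vero, KB or BC cells, Skehan protocol) to the antiplasmodial IC50 against K1CB1 (C59R+S108N DHFR). […] Label was added at 24 h and cultures ran a further 18-24 h. Final DMSO was 0.1%.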

[17] = Safety ratio is cytotoxicity to KB cells/IC50 K1.; type: toxicity, cell-based; details: human, KB cells (epidermoid carcinoma); read-out: Safety ratio; summary of the method: as §3
[18] = Safety ratio is cytotoxicity to KB cells/IC50 TM4.; type: toxicity, cell-based; details: human, KB cells (epidermoid carcinoma); read-out: Safety ratio
Summary of the method: (§4)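 Ratio of the cytotoxicity IC50 (KB or BC cells, Skehan protocol) to the antiplasmodial IC50 against TM4/8.2 (wild-type DHFR). […] Label was added after 24 h and cultures ran a further 18-24 h.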

[19] = Safety ratio is cytotoxicity to BC cells/IC50 K1.; type: toxicity, cell-based; details: human, BC cells (breast cancer); read-out: Safety ratio; summary of the method: as §3
[20] = Safety ratio is cytotoxicity to BC cells/IC50 TM4.; type: toxicity, cell-based; details: human, BC cells (breast cancer); read-out: Safety ratio; summary of the method: as §4
[21] = target: Bifunctional dihydrofolate reductase-thymidylate synthase (Plasmodium falciparum K1) (UniProt P13922); experiment: Inhibition of the wild-type dihydrofolate reductase (DHFR) relative to Tmp; summary of the method: as §2
[22] = target: Bifunctional dihydrofolate reductase-thymidylate synthase (Plasmodium falciparum K1) (UniProt P13922); experiment: Inhibition of the C59R+S108N mutant of dihydrofolate reductase (DHFR)relative to Tmp; summary of the method: as §2
[23] = target: Bifunctional dihydrofolate reductase-thymidylate synthase (Plasmodium falciparum K1) (UniProt P13922); experiment: Inhibition of S108N mutant dihydrofolate reductase (DHFR)relative to Tmp; summary of the method: as §2

Sequence of Bifunctional dihydrofolate reductase-thymidylate synthase (Plasmodium falciparum K1) (P13922 whole entry, looked up): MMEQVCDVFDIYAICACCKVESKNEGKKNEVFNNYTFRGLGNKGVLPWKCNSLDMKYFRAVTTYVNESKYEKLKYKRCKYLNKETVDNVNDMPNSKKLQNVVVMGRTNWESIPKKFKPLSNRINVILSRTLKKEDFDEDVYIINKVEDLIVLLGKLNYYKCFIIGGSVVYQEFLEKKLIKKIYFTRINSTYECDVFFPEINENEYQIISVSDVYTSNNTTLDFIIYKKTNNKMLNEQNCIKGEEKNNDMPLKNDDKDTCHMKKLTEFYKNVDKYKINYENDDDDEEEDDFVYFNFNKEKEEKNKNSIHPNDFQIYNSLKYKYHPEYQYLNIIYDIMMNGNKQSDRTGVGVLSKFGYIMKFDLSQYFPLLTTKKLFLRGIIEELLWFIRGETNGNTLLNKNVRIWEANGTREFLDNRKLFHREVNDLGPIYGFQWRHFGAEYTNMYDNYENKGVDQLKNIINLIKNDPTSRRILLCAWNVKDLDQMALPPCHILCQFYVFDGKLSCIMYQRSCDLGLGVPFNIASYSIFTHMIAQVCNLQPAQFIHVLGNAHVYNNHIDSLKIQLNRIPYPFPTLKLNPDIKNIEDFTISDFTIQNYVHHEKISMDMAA
Sequence of Bifunctional dihydrofolate reductase-thymidylate synthase (Plasmodium falciparum K1), P13922 [UNDEFINED MUTATION] (P13922 whole entry, looked up, stated change not applied): as the sequence (P13922 whole entry, looked up) above
Sequence of Bifunctional dihydrofolate reductase-thymidylate synthase (Plasmodium falciparum K1, UniProt P13922, S108N) (P13922 whole entry, looked up, stated change not applied): as the sequence (P13922 whole entry, looked up) above
Sequence of Bifunctional dihydrofolate reductase-thymidylate synthase (Plasmodium falciparum K1, UniProt P13922) (P13922 whole entry): as the sequence (P13922 whole entry, looked up) above

SMILES	IC50 (Plasmodium falciparum [1]) [nM]	Relative activity [2]	Ratio (Plasmodium falciparum [3])	Ratio [4]	Ratio [5]	Ki [6] [nM]	Ki [7] [nM]	Relative activity [8]	Relative activity [9]	other results
COc1cc(COc2ccc(Cc3cnc(N)nc3N)cc2)cc(OC)c1OC	700									IC50 (BC): > 250000 nM; IC50 (Vero): > 250000 nM; IC50 (KB): > 250000 nM
CCc1nc(N)nc(N)c1-c1ccc2c(c1)OCO2	400	0.6	53.8	15.6	31.5	17.2	34.6	0.6	1.8	
CCc1nc(N)nc(N)c1-c1ccc(OC)cc1	300		>84	43.3	95.6	39	86			Relative activity (Plasmodium falciparum [10]): >0.8; Relative activity [11]: 1.4; Relative activity (Plasmodium falciparum [12]): 3.8; Relative activity [13]: 1.5; Relative activity [14]: 1.6
Nc1ncc(-c2ccccc2)c(N)n1	20900	2.8	0.9	1.9	1.8	81	76.2	1.4	69.8	
CCCCOc1cc(Cc2cnc(N)nc2N)ccc1OCc1cc(OC)c(OC)c(OC)c1	440									IC50 (Vero): > 50000 nM; IC50 (KB): > 50000 nM
CCc1nc(N)nc(N)c1-c1ccc(OCc2ccc(Cl)cc2Cl)c(OC)c1	3700									
Nc1ncc(-c2ccc(Cl)cc2)c(N)n1	2300	12.9	11.4	154	232	369	556	10.3	4	
Cc1nc(N)nc(N)c1-c1ccccc1	7400	0.9	4.2	2.3	3.4	25.6	36.7	0.7	18.2	
CCOc1cc(Cc2cnc(N)nc2N)ccc1OCc1ccccc1	500									IC50 (BC): 100000 nM; IC50 (Vero): > 250000 nM; IC50 (KB): 47000 nM
CCc1nc(N)nc(N)c1-c1ccc(Cl)c(Cl)c1 [ETOPRINE]	60	0.3	290	9	12.6	9	12.6	0.2	1.7	
Cc1nc(N)nc(N)c1-c1ccc(Cl)cc1	500	3.6	120.2	51.8	71	104	142	2.6	3.3	
CCc1nc(N)nc(N)c1-c1ccc(C)cc1	100		127	26.5	36.8	10.6	14.7			Relative activity (Plasmodium falciparum [10]): 0.4; Relative activity [11]: 0.4; Relative activity (Plasmodium falciparum [12]): 1.2; Relative activity [13]: 0.7; Relative activity [14]: 0.3
COC(=O)CCCc1nc(N)nc(N)c1-c1ccc(Cl)cc1	40	0.6	557.5	56.3	91.3	16.9	27.4	0.5	0.5	
COC(=O)CCCc1nc(N)nc(N)c1-c1ccccc1	400	0.06	78.3	0.06	9.2	1.8	5.5	0.1	1	
CCc1nc(N)nc(N)c1-c1ccccc1	700		4.7	2	3.8	4.5	8.7			Safety ratio (Plasmodium falciparum [15]): 444; Relative activity (Plasmodium falciparum [10]): 0.1; IC50 (BC): > 500000 nM; IC50 (Vero): 320000 nM; selectivity ratio [16]: 96; Relative activity [11]: 0.2; Relative activity (Plasmodium falciparum [12]): 8.7; selectivity ratio [17]: > 151; selectivity ratio [18]: > 714; Relative activity [13]: 3.8; selectivity ratio [19]: > 151; IC50 (KB): > 500000 nM; selectivity ratio [20]: > 714
Nc1ncc(-c2cccc(Cl)c2)c(N)n1	6000		1.5	4.2	5	26.3	31.6		10.5	
COc1cc(COc2cc(Cc3cnc(N)nc3N)ccc2OCc2ccccc2)cc(OC)c1OC	19000		0.9	2.5	41.5	180	503			Relative activity [21]: 1.2; Relative activity [22]: 2.1; Relative activity [23]: 1.4
CCc1nc(N)nc(N)c1-c1cccc(Cl)c1	400	[…]	[…]			1.6	[…]	[…]	[…]	Safety ratio (Plasmodium falciparum [15]): […]; IC50 (BC): 25000 nM; IC50 (Vero): 7000 nM; selectivity ratio [16]: […]; selectivity ratio [17]: […]; selectivity ratio [18]: […]; IC50 (KB): 46000 nM
Nc1nc(N)c(-c2cccc(Cl)c2)c(CCCc2ccccc2)n1	700		4.3	2.5	3.5	3	4.2		2	
CCOc1c(Br)cc(-c2c(N)nc(N)nc2CC)cc1Br	3700	14.5	4.7	59.3	76.3	415	535	9.9	11.7	
COc1cc(Cc2cnc(N)nc2N)cc(OC)c1OCc1ccccc1	4200		7.1			61.9	71.9			
Nc1nc(N)c(-c2ccc(Cl)cc2)c(CCCc2ccccc2)n1	50	0.5	212	19.9	33.3	13.9	23.3	0.4	1.2	
Cc1nc(N)nc(N)c1-c1cccc(Cl)c1	2400		2	1.7	1.6	3.2	3.1		3.2	
CCc1nc(N)nc(N)c1-c1ccc(-c2ccccc2)cc1	13100		0.3	2.2	3.9	421	730			Relative activity (Plasmodium falciparum [10]): 0.1; Relative activity [11]: 14.7; Relative activity (Plasmodium falciparum [12]): 163.8; Relative activity [13]: 313; Relative activity [14]: 13.5
CCc1nc(N)nc(N)c1-c1ccc(Cl)cc1 [PYRIMETHAMINE]	80									IC50 (BC): > 250000 nM; IC50 (KB): 109000 nM
CCc1nc(N)nc(N)c1-c1ccc(Cl)cc1Cl	11300	41	2	93.1	90.6	1170	1140	21.2	21	
COc1cc(Cc2cnc(N)nc2N)cc(OC)c1OC [TRIMETHOPRIM]										IC50 (BC): > 250000 nM; IC50 (Vero): > 50000 nM; IC50 (KB): > 250000 nM
COC(=O)CCCc1nc(N)nc(N)c1-c1cccc(Cl)c1	800		45.4	3.4	5.6	1.7	2.8		0.8	
